# Assay outcomes from PubChem.
# hERG rescue: compounds protecting human hERG from proarrhythmic drug block | 310,000 tested, 0.51% active | Q12809 | CHO-hERG, FluxOR thallium flux, dofetilide IC70 present | activation (rescue from dofetilide block), less the hit threshold, % at 10 µM;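 active = activation above the mean of controls blocked by dofetilide plus 5 SD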;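 also: thallium influx through hERG after potassium depolarization seen as dye fluorescence rise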
# KCNK9 inh: human KCNK9 channel inhibition; Q9NPC2; HEK293 KCNK9, FluxOR thallium flux fluorescence; hits give low values; B-score at 10 µM; 310,000 tested, 1.2% active; AID 488922;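 active = ratio B-score over 3 SD below the library mean, with starting fluorescence within 5 SD of its mean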;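 also: negative B-score means less thallium flux so channel inhibition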
# Target sequence (Q9NPC2 whole entry, looked up): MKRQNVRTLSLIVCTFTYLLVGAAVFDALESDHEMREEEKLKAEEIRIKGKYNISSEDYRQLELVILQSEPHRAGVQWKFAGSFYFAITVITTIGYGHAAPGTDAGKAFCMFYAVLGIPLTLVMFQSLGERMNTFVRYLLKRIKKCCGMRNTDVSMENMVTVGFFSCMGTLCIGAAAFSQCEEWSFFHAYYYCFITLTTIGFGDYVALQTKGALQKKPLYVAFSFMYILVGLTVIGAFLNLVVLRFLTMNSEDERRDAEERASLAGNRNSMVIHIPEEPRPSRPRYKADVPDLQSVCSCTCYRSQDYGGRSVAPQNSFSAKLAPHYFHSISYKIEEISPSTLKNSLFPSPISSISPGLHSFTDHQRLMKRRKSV
# KCNK3 inh: human KCNK3 channel inhibition, primary screen; O14649; CHO-KCNK3 thallium flux, FluxOR fluorescence; hits give low values; B-score at 10 µM; 340,000 tested, 0.84% active; AID 602410;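 active = B-score under library mean minus 4 SD, starting fluorescence ratio at most library mean plus 5 SD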;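 also: more negative B-score means stronger inhibition of thallium flux through KCNK3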
# KCNQ1 inh: human KCNQ1 channel inhibition; P51787; CHO-K1 KCNQ1, FluxOR thallium flux fluorescence; hits give high values; B-score at 10 µM; 310,000 tested, 1.3% active;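 active = compounds whose thallium flux B-score, printed positive for inhibition, exceeds three library SD while starting fluorescence stays within three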;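 also: channel opened by potassium depolarization with thallium stimulus after 20 min compound exposure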
# KCNQ1 pot: potentiates or activates the human KCNQ1 potassium channel; P51787; CHO-K1 KCNQ1, thallium flux FluxOR fluorescence; hits give high values; B-score at 10 µM; 310,000 tested, 0.35% active;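 active = fluorescence ratio B-score, a plate-corrected score, at least three library SD, with initial intensity B-score within 5 SD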
#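 System: Stable KCNQ1 CHO-K1 line | Incubation: 90 min dye loading and 20 min compound exposure, both at room temperature | Measure: Ratio B score | Medium: Assay buffer for compound exposure, DMSO matched across wells | Compound dosing: Single-concentration screen | Probe or stimulus: K+/Tl+ depolarizing stimulus | Measured by: Kinetic FluxOR fluorescence, 10 s baseline plus 110 s post-stimulus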
# Kir21 inh: blocks the mouse Kir2.1 inward-rectifier potassium channel; HEK293-Kir2.1, FluxOR thallium flux fluorescence; hits give low values; B-score at 10 µM; 310,000 tested, 0.85% active;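 active = fluorescence ratio B-score at or below minus 3 SD of library scores, with starting-brightness B-score within 2 SD, cut at about -4.2 in these data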;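 also: channel flux triggered by added potassium and thallium sulfate stimulus; B-score of peak minus minimum fluorescence over baseline after thallium stimulus; more negative B-score means stronger Kir2.1 block with less thallium influx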
# KCNK9 block conf: human KCNK9 inhibitor confirmation; shares compounds with KCNK9 inh; HEK293 KCNK9 cells, FluxOR thallium flux fluorescence; inhibition, % at 10 µM; 4,900 tested, 43% active; AID 492992;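 active = thallium signal inhibited by more than 5 SD of the compound-free buffer control wells, on both duplicate plates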
# Kir21 sel: mouse Kir2.1 off-target activity of KCNK9 modulators; inhibition, % at 10 µM; Kir2.1 cells, FluxOR thallium flux fluorescence; shares compounds with KCNK9 inh; 4,900 tested, 4% active;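 active = thallium signal drop more than 5 SD beyond the mean of the no-compound control wells, seen in both duplicate plates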;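 also: signal is fluorescence rise after thallium addition divided by baseline fluorescence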
# HEK293 Tl ctr: second check of KCNK9 modulator effects in non-induced HEK293 cells. shares compounds with KCNK9 inh. FluxOR thallium flux. 4,900 tested, 40% active. inhibition, % at 10 µM;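 active = thallium signal drop beyond 5 SD of the untreated control mean, on both duplicate plates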
# A number is an active result; i = inactive; nt = no result shown. Shown are actives, neighbours in structure and some others; about 3.7% of the full set was active somewhere.
SMILES,hERG rescue,KCNK9 inh,KCNK3 inh,KCNQ1 inh,KCNQ1 pot,Kir21 inh,KCNK9 block conf,Kir21 sel,HEK293 Tl ctr
CCC(=O)N(CCC(c1ccco1)C(C)C)Cc1ccccc1 (centres undefined),i,-11,i,i,i,-6.1,i,i,34%
Cc1ccc(C)c(C2=CSC3=NS(=O)(=O)CCN23)c1,i,i,i,i,i,i,nt,nt,nt
CCOc1ccc(C(=O)NCC(=O)Nc2ncccc2C)cc1OCC,i,i,i,i,i,i,51%,i,i
O=C1OC(/C(=C\Nc2cc(Cl)ccc2O)[N+](=O)[O-])c2ccccc21 (centres undefined),i,i,i,i,i,i,nt,nt,nt
CC(=O)NC(=S)NNC(=O)COc1ccc(Br)cc1,nt,nt,i,nt,nt,nt,nt,nt,nt
CS(=O)(=O)Nc1ccc(C(=O)Nc2ccccc2-c2ccccc2)cc1,i,i,i,i,i,i,nt,nt,nt
Cc1ccc(C)n1-c1ccc(C(=O)Nc2ccccc2F)cc1,i,i,i,i,i,i,nt,nt,nt
Cc1ccc(S[C@@H](CCN2CC[C@H](C)CCC2=O)c2ccccc2)cc1,i,-9.39,i,i,i,i,65.5%,i,34.5%
COc1cc(CO)c(OC)c([N+](=O)[O-])c1,i,i,i,i,i,i,nt,nt,nt
COc1ccccc1C(=O)NCCC(=O)N(C)CC(=O)Nc1ccc(C)cc1,i,i,i,i,i,i,nt,nt,nt
O=C(O)CSc1nc2ccccc2nc1Cc1ccccc1F,i,i,i,i,i,i,nt,nt,nt
COc1ccc2oc(C(=O)N(C)CCOc3ccc(Cl)cc3)c(C)c2c1,i,i,i,i,i,i,i,i,i
CC(C)(C)OC(=O)COc1cc(O)c2c(=O)cc(-c3ccccc3)oc2c1,i,-12,i,10,i,i,43%,i,34%
CC(C)(C)NC(=O)C[C@H]1C[C@H](C(=O)N2CCOCC2)[C@@]2(C)c3[nH]c4ccc(Cl)cc4c3CCN2C1=O,nt,nt,i,nt,nt,nt,nt,nt,nt
NNC(=O)c1ccc(Cn2cc(Cl)cn2)cc1,i,i,i,i,i,i,nt,nt,nt
COc1ccc(NS(=O)(=O)c2cccc(C(=O)NC3CCC(O)CC3)c2)cc1 (centres undefined),i,i,i,i,i,i,nt,nt,nt
Oc1ccc(Br)cc1Cn1nnc2ccccc21,i,i,i,i,i,i,nt,nt,nt
Oc1cccc(C(Nc2nccs2)c2ccc3cccnc3c2O)c1 (centres undefined),i,i,i,i,i,i,i,i,i
N#Cc1c(Nc2ccc(Cl)cc2)s[nH]c1=O,i,i,i,i,i,i,i,i,i
Cc1cc(C)c2oc(=O)cc(CN3CCN(Cc4ccccc4)CC3)c2c1,i,i,i,i,i,i,nt,nt,nt
CCCCCN(C(=O)CCC(=O)OCC(=O)c1cccc(OC)c1)c1c(N)n(CCCC)c(=O)[nH]c1=O,i,i,i,i,i,i,nt,nt,nt
CC(C)N1CCN(Cc2ccc(Sc3nncn3C)o2)CC1CCO (centres undefined),i,i,i,i,i,i,nt,nt,nt
COCCNCC1C(Oc2ccc(Cl)cc2)C(=O)N1c1ccccc1C (centres undefined),i,i,i,i,i,i,nt,nt,nt
CC(=O)N(CCC(c1ccco1)C(C)C)Cc1ccc(Cl)cc1 (centres undefined),i,-9.3,i,i,i,i,40%,33%,46%
Cc1oc(CC(C)C)cc1C(=O)Nc1cccc2ccccc12,i,-9.5,i,i,i,i,i,i,40%
Cc1ccc(Nc2ncnc(N)n2)cc1C,i,i,i,i,i,i,nt,nt,nt
